RGS4 block = inhibitors of human RGS4; HEK293 M3R/RGS4 inducible, Fluo-4 calcium flux; active compounds read high; triggered by carbachol at its EC20; AID 463165; 310,000 tested, 0.45% active; B-score at 10 µM;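 active means B-score, a plate-corrected calcium signal, over three deviations above library mean, with baseline fluorescence within five deviations of library mean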;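 further: RGS4 expression induced by doxycycline in cells with stable M3 receptor; B-score is computed from the integrated fluorescence ratio over baseline after carbachol; higher B-score means a larger calcium signal and so more RGS4 inhibition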
Target sequence (P49798 whole entry, looked up): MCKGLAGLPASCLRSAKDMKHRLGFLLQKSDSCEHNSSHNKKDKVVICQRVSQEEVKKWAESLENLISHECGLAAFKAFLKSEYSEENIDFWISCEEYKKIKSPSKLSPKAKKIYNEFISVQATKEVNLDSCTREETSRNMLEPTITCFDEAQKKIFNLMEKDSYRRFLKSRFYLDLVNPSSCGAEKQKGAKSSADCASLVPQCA
MrgX1 PAM = allosterically activates human MrgX1 receptor signaling; Q96LB2; MrgX1-HEK293, Fluo-4 calcium flux, FDSS; active compounds read high; B-score at 10 µM; 310,000 tested, 0.63% active; AID 588675;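 active means plate-corrected calcium response at least 3 library SD above typical, normal starting fluorescence, not activating the receptor alone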;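 further: compound read alongside a low EC10 to EC30 dose of BAM8-22 agonist; peak minus trough fluorescence over baseline measured at the second addition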
Target sequence (Q96LB2 whole entry, looked up): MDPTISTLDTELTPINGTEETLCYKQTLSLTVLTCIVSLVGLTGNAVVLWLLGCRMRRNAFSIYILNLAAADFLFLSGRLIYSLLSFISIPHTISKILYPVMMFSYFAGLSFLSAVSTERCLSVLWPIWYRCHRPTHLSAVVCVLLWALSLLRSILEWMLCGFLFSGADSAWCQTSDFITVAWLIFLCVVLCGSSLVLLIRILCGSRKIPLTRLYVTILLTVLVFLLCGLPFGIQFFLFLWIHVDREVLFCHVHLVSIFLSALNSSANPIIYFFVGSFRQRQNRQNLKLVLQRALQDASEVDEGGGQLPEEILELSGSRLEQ
MrgX1 antag = antagonists of human MrgX1 receptor. Q96LB2. MRGX1-HEK293 calcium flux, Fluo-4, BAM8-22 antagonism; active compounds read low. B-score at 10 µM. 310,000 tested, 1.3% active;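 active means calcium-response B-score plate-corrected more than 3 library SD below zero, starting fluorescence within 5 deviations, no agonist response on first addition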;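 further: peak minus trough fluorescence over baseline after final BAM8-22 challenge near maximal dose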
RGS4 act = RGS4 potentiation or activation; B-score at 10 µM; 310,000 tested, 0.92% active; HEK293 M3R/inducible RGS4, carbachol calcium flux Fluo4; active compounds read low;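 active means B-score of the integrated calcium signal more than 4 SD below the library mean, with starting fluorescence not abnormally high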;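 further: negative B-score means reduced calcium response which marks RGS4 activation or potentiation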
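Material: M3R-expressing HEK293 line, RGS4 induced by doxycycline | Schedule: Overnight RGS4 induction, 30 min dye load 37 °C, 20 min compound RT | Measured by: Fluo4 fluorescence kinetic imaging of calcium | Read-out: Integrated calcium ratio converted to B score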
MrgX1 ag = agonists of human MrgX1 receptor. MrgX1-HEK293 cells, Fluo-4 calcium fluorescence, agonist mode; active compounds read high. AID 588627. B-score at 10 µM. 310,000 tested, 0.44% active. Q96LB2;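 active means calcium response B-score plate-corrected fluorescence ratio at least 3 library SD, with starting fluorescence B-score inside 5 SD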
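Test system: Stable human MrgX1 HEK293 cell line | Schedule: Overnight plating before 1 h dye loading | Read-out basis: Baseline-normalised fluorescence change ratio, B-scored | Detection: Kinetic calcium dye fluorescence, Fluo-4 NW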
Hits are given with their value. The list is not random: actives were taken first. Their share in the collection is about 3.5%.

How did Nc1cc2c(cc1[N+](=O)[O-])OCCOCCOCCO2 do in these assays?
RGS4 block: inactive; MrgX1 PAM: inactive; MrgX1 antag: inactive; RGS4 act: inactive; MrgX1 ag: inactive

What do the screens show for `CCOc1cc(CNc2ccc(OC)cc2)cc(Br)c1OCC(=O)NC(C)(C)C`?
RGS4 block: inactive; MrgX1 PAM: inactive; MrgX1 antag: inactive; RGS4 act: inactive; MrgX1 ag: inactive

How did CC1CCN(c2ccccc2NC(=O)c2cc3ccccc3o2)CC1 do in these assays?
RGS4 block: inactive; MrgX1 PAM: inactive; MrgX1 antag: inactive; RGS4 act: -7.41; MrgX1 ag: inactive

How did COc1cccc(CNC(=O)CN2C(=O)COc3ccc(S(=O)(=O)N4CCC(C)CC4)cc32)c1 do in these assays?
RGS4 block: inactive; MrgX1 PAM: inactive; MrgX1 antag: inactive; RGS4 act: inactive; MrgX1 ag: inactive

What do the screens show for `NC(=O)C1CCN(C2=C(NS(=O)(=O)c3ccccc3)C(=O)c3ccccc3C2=O)CC1`?
RGS4 block: inactive; MrgX1 PAM: inactive; MrgX1 antag: inactive; RGS4 act: inactive; MrgX1 ag: inactive

Results for NC1=NC[C@@H](Cc2ccc(O)cc2)N1CCc1cc(C(F)(F)F)cc(C(F)(F)F)c1 ?
RGS4 block: inactive; MrgX1 PAM: inactive; MrgX1 antag: inactive; RGS4 act: inactive; MrgX1 ag: inactive

Results for Cc1nn(CCCC(=O)NCCc2ccccc2)c(C)c1[N+](=O)[O-] ?
RGS4 block: inactive; MrgX1 PAM: 7.21; MrgX1 antag: inactive; RGS4 act: inactive; MrgX1 ag: inactive

What do the screens show for `CCOc1ccc(-c2nn(-c3ccccc3)cc2/C=C2\SC(=S)N(C3CCS(=O)(=O)C3)C2=O)cc1` (stereo not given)?
RGS4 block: inactive; MrgX1 PAM: inactive; MrgX1 antag: inactive; RGS4 act: -8.3; MrgX1 ag: inactive

Results for O=C(/C=C/c1ccco1)NC(=S)Nc1nc(-c2ccc3ccccc3c2)cs1 ?
RGS4 block: inactive; MrgX1 PAM: inactive; MrgX1 antag: -6.57; RGS4 act: inactive; MrgX1 ag: inactive

How did CC(C)C(C(=O)O)N1C(=O)/C(=C/c2cccn2C)SC1=S (stereo not given) do in these assays?
MrgX1 PAM: inactive; MrgX1 antag: inactive; MrgX1 ag: inactive

What do the screens show for `Cc1cccc(C)c1NC(=O)NNC(=O)c1cc(C(C)(C)C)nn1Cc1ccccc1`?
RGS4 block: inactive; MrgX1 PAM: inactive; MrgX1 antag: inactive; RGS4 act: inactive; MrgX1 ag: inactive

What do the screens show for `O=C(CN1CCCCC1)Nc1ccccc1-c1ccccc1`?
RGS4 block: inactive; MrgX1 PAM: inactive; MrgX1 antag: inactive; RGS4 act: -10; MrgX1 ag: inactive

Results for CCN(CC)c1ccc2cc(/C(N)=N/NC(=O)c3cccs3)c(=O)oc2c1 ?
RGS4 block: inactive; MrgX1 PAM: 27; MrgX1 antag: inactive; RGS4 act: inactive; MrgX1 ag: inactive

Results for CCNC(=S)N(Cc1cc2cc(C)c(C)cc2[nH]c1=O)C1CCCC1 ?
RGS4 block: inactive; MrgX1 PAM: inactive; MrgX1 antag: inactive; RGS4 act: inactive; MrgX1 ag: inactive

How did COC(=O)/C(=C/c1cn(C)c2ccccc12)[N+](=O)[O-] do in these assays?
RGS4 block: 11.8; RGS4 act: inactive

Results for O=C1CCc2cc(S(=O)(=O)Nc3ccc(F)cc3)cc3c2N1CC3 ?
RGS4 block: inactive; MrgX1 PAM: inactive; MrgX1 antag: inactive; RGS4 act: inactive; MrgX1 ag: inactive

How did Oc1cccc2ccc(Nc3ccccn3)nc12 do in these assays?
RGS4 block: inactive; MrgX1 PAM: inactive; MrgX1 antag: -7.4; RGS4 act: inactive; MrgX1 ag: inactive

Results for COc1ccc(CNC(=O)C(C#N)c2nc3ccccc3nc2N2CCCC2)cc1 (stereo not given) ?
RGS4 block: inactive; MrgX1 PAM: inactive; MrgX1 antag: -5.1; RGS4 act: inactive; MrgX1 ag: inactive

Results for FC(F)(F)c1cccc(NC(=S)Nc2ccc(Cl)c(Cl)c2)c1 ?
RGS4 block: inactive; MrgX1 PAM: inactive; MrgX1 antag: -8.45; RGS4 act: inactive; MrgX1 ag: inactive

How did COc1ccc(S(=O)(=O)n2nc(-c3cc(OC)c(OC)c(OC)c3)cc2N)cc1OC do in these assays?
MrgX1 PAM: inactive; MrgX1 antag: inactive; MrgX1 ag: inactive

What do the screens show for `CNC(=O)c1ccc(-c2sc3nc(N4CCOCC4)c4c(c3c2N)CCCC4)o1`?
RGS4 block: inactive; MrgX1 PAM: 12.1; MrgX1 antag: inactive; RGS4 act: inactive; MrgX1 ag: inactive

Results for Cc1c(NS(=O)(=O)c2cccc(C(=O)NCc3ccc(Cl)cc3)c2)c(=O)n(-c2ccccc2)n1C ?
RGS4 block: inactive; MrgX1 PAM: inactive; MrgX1 antag: -5.97; RGS4 act: inactive; MrgX1 ag: inactive

How did O=C(CSc1ccc(-c2cccs2)nn1)NCCc1ccccc1 do in these assays?
RGS4 block: inactive; MrgX1 PAM: inactive; MrgX1 antag: inactive; RGS4 act: inactive; MrgX1 ag: inactive

Results for O=C(CCCN1C(=O)/C(=C/c2ccc(F)cc2)SC1=S)NC1CCS(=O)(=O)C1 (stereo not given) ?
RGS4 block: inactive; MrgX1 PAM: inactive; MrgX1 antag: inactive; RGS4 act: inactive; MrgX1 ag: inactive

Results for CCN(CC)S(=O)(=O)c1ccc(OC)c(NC(=O)C2CC(=O)N(c3ccc4c(c3)OCCO4)C2)c1 (stereo not given) ?
RGS4 block: inactive; MrgX1 PAM: inactive; MrgX1 antag: inactive; RGS4 act: inactive; MrgX1 ag: inactive

Results for COCCNC(=S)N1CCOCC1 ?
RGS4 block: inactive; MrgX1 PAM: inactive; MrgX1 antag: inactive; RGS4 act: inactive; MrgX1 ag: inactive

How did O=C(CCC1CCCCC1)NCCN1C2=NC[C@@H](Cc3ccccc3)N2C[C@H]1Cc1ccc(O)cc1 do in these assays?
RGS4 block: inactive; MrgX1 PAM: inactive; MrgX1 antag: inactive; RGS4 act: -7.1; MrgX1 ag: inactive

Results for COc1ccc(Cl)cc1Nc1nc(C)cc(C)c1C(N)=O ?
RGS4 block: inactive; MrgX1 PAM: inactive; MrgX1 antag: inactive; RGS4 act: inactive; MrgX1 ag: inactive

What do the screens show for `CC(=O)NNC(=S)NC(=O)C(c1ccccc1)c1ccccc1`?
RGS4 block: inactive; MrgX1 PAM: inactive; MrgX1 antag: inactive; RGS4 act: inactive; MrgX1 ag: 35

What do the screens show for `N#CC1=C(N)OC2=C(CC/C2=C\c2ccccc2Cl)C1c1ccccc1Cl` (stereo not given)?
RGS4 block: inactive; MrgX1 PAM: inactive; MrgX1 antag: -12; RGS4 act: inactive; MrgX1 ag: inactive

How did O=C1C(Cl)=C(NC(=O)c2ccccc2)C(=O)C(Cl)=C1NC(=O)c1ccccc1 do in these assays?
RGS4 block: 7.3; MrgX1 PAM: inactive; MrgX1 antag: inactive; RGS4 act: inactive; MrgX1 ag: inactive

How did Cc1ccc2c(c1)C(O)(c1c(C)[nH]c3ccccc13)C(=O)N2 (stereo not given) do in these assays?
RGS4 block: 6.3; MrgX1 PAM: inactive; MrgX1 antag: inactive; RGS4 act: inactive; MrgX1 ag: inactive
